# Data taken from ChEMBL document CHEMBL1157720, “Development of carbohydrate-derived inhibitors of acid sphingomyelinase” (Bioorg Med Chem, 2010).
# Active and inactive are the calls of the source. No cut-off for these calls is given here.
# Assays:
# [1] = species on record: Rattus norvegicus; settings: Brain, Microsomal
# [2] = biological target: T1, Sphingomyelin phosphodiesterase 2 (Rattus norvegicus, UniProt Q9ET64); assay: Inhibition of nSMase in rat brain microsomal homogenate by micellar 14C-sphingomyelin assay
# T1 sequence (Q9ET64 whole entry): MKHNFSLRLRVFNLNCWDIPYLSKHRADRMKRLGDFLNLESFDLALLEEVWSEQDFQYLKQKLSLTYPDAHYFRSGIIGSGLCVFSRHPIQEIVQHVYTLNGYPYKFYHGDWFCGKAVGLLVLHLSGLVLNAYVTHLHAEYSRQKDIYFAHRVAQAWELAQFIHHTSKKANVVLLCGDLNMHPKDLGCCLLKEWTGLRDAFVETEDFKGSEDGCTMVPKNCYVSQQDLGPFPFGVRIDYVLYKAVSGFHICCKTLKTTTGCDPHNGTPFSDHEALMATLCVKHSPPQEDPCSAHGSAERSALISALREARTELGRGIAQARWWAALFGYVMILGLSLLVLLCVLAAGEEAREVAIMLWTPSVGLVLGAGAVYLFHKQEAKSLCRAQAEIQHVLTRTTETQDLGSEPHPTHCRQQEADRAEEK
# [3] = Inhibition of aSMase in rat brain microsomal homogenate by fluorescence assay
# [4] = test system: HEK293; assay: Inhibition of dexamethasone-induced apoptosis in HEK293 cells assessed as decrease in DNA fragmentation at 1 to 2 uM after 7 hrs by ELISA; assay type: functional, cell-based; settings: Homo sapiens
# How it was run: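 HEK-293 cells in medium with BrdU labelling solution (10 µM final) were plated at about 0.5 × 10³ cells/well. After 16 h they were washed and re-fed, then given 10^-8 M dexamethasone plus inhibitor for 7 h. Supernatant went to an anti-BrdU ELISA (secondary antibody, TMB), with absorbance at 370 nm. Quintuplicate.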
SMILES,Km [1] [µM],IC50 [2] [µM],IC50 [3] [µM],Activity [4]
O=P(O)(O)OC[C@H]1OC(O)[C@H](OP(=O)(O)O)[C@@H](O)[C@@H]1OP(=O)(O)O (some centres not stated),,,> 50,
CCS(=O)(=O)OC[C@H]1OC(O)[C@H](OP(=O)(O)O)[C@@H](O)[C@@H]1OP(=O)(O)O (some centres not stated),,> 100,39.6,
O=P(O)(O)OC[C@H]1OC[C@H](OP(=O)(O)O)C[C@@H]1OP(=O)(O)O,,,> 50,

# More lines, main results first:
Km [1] [µM],IC50 [2] [µM],IC50 [3] [µM],SMILES,Activity [4]
0.53,> 100,,CCCCCC/C=C\C=C/C/C=C\C/C=C\CCCC(=O)OC(COC(=O)CCCCCCCCCCCCCCCCC)COP(=O)(O)O[C@@H]1[C@H](O)[C@H](OP(=O)(O)O)[C@@H](O)[C@H](OP(=O)(O)O)[C@H]1O (some centres not stated),
,> 100,,CCCCCCS(=O)(=O)OC[C@H]1OC(O)[C@H](OP(=O)(O)O)[C@@H](O)[C@@H]1OP(=O)(O)O (some centres not stated),
,> 100,2.34,CCCCCCCCS(=O)(=O)OC[C@H]1OC(O)[C@H](OP(=O)(O)O)[C@@H](O)[C@@H]1OP(=O)(O)O (some centres not stated),
,> 100,0.44,CCCCCCCCCCCCS(=O)(=O)OC[C@H]1OC(O)[C@H](OP(=O)(O)O)[C@@H](O)[C@@H]1OP(=O)(O)O (some centres not stated),Active
